Results: PubChem BioAssay AID493236 (Broad Institute, 2011)
Inconclusive results are not listed. Calls of active or inactive are those of the source.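 Rule for the calls: active = luminescence cut by more than half of the full-inhibition control window in a dose series; inconclusive = no clear call, values can overlap the other calls; inactive = signal rising instead of falling, or the rest.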

System: proteasome chymotrypsin-like activity (human)
Experiment: proteasome chymotrypsin-like activity inhibitors, dose response, counter-screen for HIF pathway activator project, cell-based, U2OS, luminescence, dry powder, set 4 (AID 493236)
How it was run: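 Assay system – U2OS cells · Doses – 8-point threefold dilution series, source stock top 16.5 mM · Schedule – 24 h plating, 4 h compound, 2 h reagent · Detection – Proteasome-Glo luminescence · Evaluation – percent activity relative to MG132 and DMSO · Benchmarks – MG132 1 µM positive control, DMSO neutral control · Replication – duplicate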

Compound | outcome
Oc1ccc(CN2CCC3CCCCC3C2)c2cccnc12 (configuration not stated) | inactive
N#CC1(c2ccccc2)CCN(Cc2ccc(O)c3ncccc23)CC1 | inactive
